MEKK2mut PB1 HTS = signal of MEK5 binding to mutant human MEKK2 PB1 domain | percent response, % at 10 µM | bead flow cytometry, Alexa488-MEK5 binding to MEKK2 mutant | 290,000 compounds, 0.35% hits; in the data active = percent response above about 24%, passing the limit was not always enough
Lipid droplet = hepatic lipid droplet formation modulation; AML12 mouse hepatocytes, oleate lipid droplets, BODIPY imaging; inhibition, % at 6.5 µM; 240,000 compounds, 0.4% hits; AID 1656;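 active = lipid droplet intensity inhibited by at least 50%, with more than 500 cells counted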
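Technique: fluorescence imaging, 20x objective, two fields per well / Assay system: AML12 hepatocytes (mouse) / Measure: % inhibition of lipid droplet signal / Doses: 6.5 µM single-point dosing / Incubation: overnight exposure / Reagent: 100 µM oleic acid challenge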
MEKK3 PB1 HTS = raises or lowers MEK5 binding to the human MEKK3 PB1 domain. binding response (% of control), % at 10 µM. bead-based flow cytometry, Alexa488-MEK5 binding to MEKK3; actives lie on both sides; 0 = blocked by unlabeled MEK5, 100 = vehicle. Q99759. 290,000 compounds, 1.4% hits;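 active = binding response more than 3 SD above or below the average of its plate-row segment, actives on both sides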;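 also: Alexa488 bead fluorescence after subtracting the streptavidin-only scavenger bead signal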
Target sequence (Q99759 whole entry, looked up, the tested form may be a part): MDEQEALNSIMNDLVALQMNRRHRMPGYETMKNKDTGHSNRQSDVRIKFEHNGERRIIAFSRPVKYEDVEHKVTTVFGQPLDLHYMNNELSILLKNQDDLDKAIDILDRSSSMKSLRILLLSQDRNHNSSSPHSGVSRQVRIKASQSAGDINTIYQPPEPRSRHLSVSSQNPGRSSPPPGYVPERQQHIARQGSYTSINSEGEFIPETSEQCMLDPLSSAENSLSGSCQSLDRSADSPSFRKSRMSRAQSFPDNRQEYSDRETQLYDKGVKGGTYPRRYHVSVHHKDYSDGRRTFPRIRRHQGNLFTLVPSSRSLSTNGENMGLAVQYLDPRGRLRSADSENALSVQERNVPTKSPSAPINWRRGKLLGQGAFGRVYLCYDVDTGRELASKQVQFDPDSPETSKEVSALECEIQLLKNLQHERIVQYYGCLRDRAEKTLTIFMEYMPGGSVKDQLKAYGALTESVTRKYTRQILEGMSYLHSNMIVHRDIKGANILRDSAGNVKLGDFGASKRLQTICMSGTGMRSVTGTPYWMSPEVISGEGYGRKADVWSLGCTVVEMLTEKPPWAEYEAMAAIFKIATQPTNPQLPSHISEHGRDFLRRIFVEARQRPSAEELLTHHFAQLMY
MEKK2wt PB1 HTS = raises or lowers MEK5 binding to wildtype human MEKK2 PB1 domain; Q9Y2U5; bead flow cytometry, Alexa488-MEK5 binding to MEKK2 WT; actives lie on both sides; binding response (% of control), % at 10 µM; 290,000 compounds, 1.1% hits; AID 1531; in the data active = binding response below about 67% or above about 130%
MEKK2wt confirm = raises or lowers MEK5 binding to wildtype human MEKK2, retest; shares compounds with MEKK3 PB1 HTS; bead flow cytometry, Alexa488-MEK5 binding to MEKK2 WT; actives lie on both sides; binding response (% of control), % at 10 µM; 5,900 compounds, 2.4% hits; AID 1892; in the data active = binding response below about 16% or above about 210%; inactive = in between
MEKK2mut-MEK5 = signal of MEK5 binding to mutant human MEKK2, retest | shares compounds with MEKK3 PB1 HTS | bead flow cytometry, Alexa488-MEK5 binding to MEKK2 mutant | percent response, % at 10 µM | 5,900 compounds, 2% hits; in the data active = percent response mostly above about 71%, no sharp cut-off; inactive = mostly below about 38%;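 also: higher means compound restores mutant binding toward wildtype level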
MEKK3-MEK5 inh = MEKK3-MEK5 PB1 inhibition, single concentration confirmation; shares compounds with MEKK3 PB1 HTS; bead flow cytometry, Alexa488-MEK5 binding to MEKK3; active compounds read low; binding response (% of control), % at 10 µM; 5,900 compounds, 1.8% hits; AID 1894;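 active = binding response below 72% of control, or above a set upper limit, though filed actives all read lower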;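 also: lower values mean stronger disruption of MEK5 binding to MEKK3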
Numbers stand for hits; i = inactive; nt = not tested or not shown; [ ] = another dose, or the depositor's remark. Most compounds without a hit are left out; they make up all but 2.6% or so of the library.

SMILES	MEKK2mut PB1 HTS	Lipid droplet	MEKK3 PB1 HTS	MEKK2wt PB1 HTS	MEKK2wt confirm	MEKK2mut-MEK5	MEKK3-MEK5 inh
COc1ccc(S(=O)(=O)NCCc2cn3nc(C)c(C)nc3n2)cc1F	i	i	i	i	nt	nt	nt
COCCNC(=O)CSc1nc2scc(-c3ccccc3)c2c(=O)[nH]1	i	i	i	i	nt	nt	nt
CCOC(=O)COn1c(=O)c(-c2cccs2)[n+]([O-])c2ccccc21	i	nt	15.0[inhibitor]	26.0[inhibitor]	i	i	i
Cc1cccc2sc(N(CCCN(C)C)C(=O)COc3ccc(Cl)cc3)nc12	53	i	i	191	i	i	i
Clc1ccc(CN2CCCCCC2)cc1	i	i	i	i	nt	nt	nt
O=C(CSc1nc2ncc(Br)cc2[nH]1)c1ccc([N+](=O)[O-])cc1	i	i	132.0	i	i	i	i
O=C(NCCCNC(=O)c1cnccn1)c1cccc(F)c1	i	i	i	i	nt	nt	nt
COc1ccc(CN(C2CCCCC2C)S(=O)(=O)c2ccc(S(=O)(=O)N(C)C)cc2)cc1OC (stereo not drawn)	i	i	137	i	i	i	i
CCCOc1ccc(C2=NNC(=O)CC2)cc1	i	i	68.0[inhibitor]	i	i	i	i
COc1ccc(-c2noc(CN3CCOCC3)n2)cc1OC	i	i	1.0[inhibitor]	0.0[inhibitor]	i	i	i
Cc1nc2cc(NC(=O)COc3ccc(C#N)cc3)ccc2n1-c1ccccc1	i	nt	2.0[inhibitor]	2.0[inhibitor]	i	i	i
O=C1Nc2cc(C(=O)N3CCc4ccccc4C3)ccc2S/C1=C\c1ccccc1	i	i	i	i	nt	nt	nt
COC(=O)CSc1ncnc2scc(-c3ccccc3)c12	i	i	i	i	nt	nt	nt
CCOc1ccccc1N/C(=N/c1nc(C)cc(C)n1)NC(=O)Nc1ccc(Cl)c(Cl)c1	i	i	72.0[inhibitor]	i	i	i	i
CC(=O)Nc1ccc(S(=O)(=O)N2CCN(C(=O)c3ncoc3-c3ccc(C)cc3)CC2)cc1	i	i	i	i	nt	nt	nt
Cn1c(CS(=O)Cc2c(Cl)cccc2Cl)nnc1SCc1ccc(Cl)cc1 (stereo not drawn)	i	i	34.0[inhibitor]	i	i	i	i
O=C(NCc1cccnc1)c1ccc(NS(=O)(=O)c2ccc(F)cc2)cc1	i	i	i	i	nt	nt	nt
CCCCNC(=S)N(C)/N=C/c1ccc(OCC(=O)Nc2c(C)cc(C)cc2C)c(OC)c1	i	i	129	i	i	i	i
CCOC(=O)c1sc(NC(=O)COC(=O)C(CCSC)NC(C)=O)nc1C (stereo not drawn)	i	i	61[inhibitor]	i	i	i	i
OC(CN1CCCCC1)Cn1c2ccccc2c2cc(Br)ccc21 (stereo not drawn)	35.0	i	i	161.0	i	i	i
Cc1nc2cc(C(=O)OCC(=O)Nc3ccc(C#N)cc3)ccc2n1-c1ccccc1	i	i	i	i	nt	nt	nt
COC(=O)C(Cc1ccccc1)NC(=O)C12CC3CC(CC(C3)C1)C2 (stereo not drawn)	i	i	134	i	i	i	i
Cc1[nH]c2ccccc2c1C(=O)C(=O)NCCC1=CCCCC1	i	i	135.0	i	i	i	i
N#CC1(C#N)C(c2ccccc2)OC23CCCCC2C1(C#N)C(=N)O3 (stereo not drawn)	i	i	140	i	i	i	i
CCOC(=O)C1CCN(S(=O)(=O)c2ccccc2)CC1	i	i	i	i	nt	nt	nt
SMILES	MEKK2mut PB1 HTS	Lipid droplet	MEKK3 PB1 HTS	MEKK2wt PB1 HTS	MEKK2wt confirm	MEKK2mut-MEK5	MEKK3-MEK5 inh
COC(=O)C(Cc1ccc(O)cc1)NC(=O)C12CC3CC(CC(C3)C1)C2 (stereo not drawn)	i	i	i	i	nt	nt	nt
CCOc1cc(N2CCOCC2)c(OCC)cc1NC(=O)CN1C(=O)NC2(CCc3ccccc32)C1=O (stereo not drawn)	i	i	i	i	nt	nt	nt
O=C(CCNC(=O)N1CC(=O)Nc2ccccc21)Nc1cccc(Cl)c1	i	i	i	i	nt	nt	nt
COc1ccc(CCNC(=O)CSc2nn(-c3ccccc3)c(=S)s2)cc1OC	i	i	148	i	i	i	i
CCCCN(CC)CCNC(=O)c1cn(C)c(=O)c2c1c1ccccc1n2C	i	i	i	i	nt	nt	nt
Cc1ccc(NC(=O)CCCn2nc(C)c3c(C)n(-c4ccccc4)nc3c2=O)c(Cl)c1	i	i	i	i	nt	nt	nt
CC(C)(C)C1CCC2(CC1)C(Nc1cccc(C(F)(F)F)c1)=NC(=S)N2CC#N (stereo not drawn)	i	i	2.0[inhibitor]	3.0[inhibitor]	i	i	i
